Results: paper PMC3481142 (Cell Death & Disease, 2012)
Square brackets hold non-standard residues; d marks the D form. Peptide text beside a SMILES is read from it.

Key:
Saos-2 cells = assay: cytochrome c release, immunolocalization; type: cell-based; conditions: 10 µM, 24 h
[1] = system: Cyt c release in MDA-MB-468 cells; assay: Cyt c release from mitochondria; type: cell-based, human; conditions: 48 h; doxorubicin 5 μM
In short: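 MDA-MB-468 cells were grown as a monolayer in Leibovitz's L-15 with 10% FBS at 37 °C without CO2, then seeded at 125 000 cells/ml. They were exposed to the test compounds for 48 h at the indicated concentrations. Cytochrome c release was quantified with a flow-cytometric cytochrome c release kit per the manufacturer's protocol, and cells were analysed on a flow cytometer.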

[2] = system: Bcl-2 family proteins, IAPs and caspases in MDA-MB-468 cells; assay: western blots of apoptosis-related proteins and caspases; type: cell-based, human; conditions: 72 h
In short: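 MDA-MB-468 cells were treated for 72 h with TAT-NBI1, erlotinib or both at the indicated μM concentrations. Whole-cell extracts were made in 25 mM Tris-HCl pH 7.4, 1 mM EDTA, 1 mM EGTA and 1% SDS with protease and phosphatase inhibitors, and protein was quantified by BCA. Lysates were run on SDS-PAGE, transferred to nitrocellulose and immunoblotted.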

SKBr3 cells = assay: MTT and trypan blue cell viability assays; type: cell-based, human
[3] = solubility in culture medium; type: physicochemical
[4] = patients with advance solid tumors; cited from earlier work
MDA-MB-231 cell line = assay: cell viability IC50 determination; type: cell-based; conditions: Homo sapiens, MDA-MB-231, read-out: IC50 (MDA-MB-231)
[5] = system: caspase-3/7 activity in MDA-MB-231 cells; assay: caspase activation assay in cellular extracts; type: cell-based
In short: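 MDA-MB-231 cells were grown in Leibovitz's L-15 with 10% FBS at 37 °C without CO2. Cells were co-treated with TAT-NBI1/erlotinib at the indicated μM concentrations, with or without necrostatin-1 (100 μM). Etoposide (25 μM) ± necrostatin-1 served as reference. Caspase-3/7 activation was measured in cellular extracts.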

[6] = system: caspase-3/7 activity in MDA-MB-468 cells; assay: caspase activation assay in cellular extracts; type: cell-based, human
In short: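 MDA-MB-468 cells were cultured in L-15 with 10% FBS at 37 °C without CO2 and seeded at 125 000 cells/ml. They received TAT-NBI1/erlotinib co-treatment at the indicated μM concentrations, with or without necrostatin-1, for 48 h. Caspase-3/7 activity was then measured in cellular extracts.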

With `CC[C@@H](C)[C@@H](NC(=O)[C@@H](Cc1c[nH]c2ccccc12)NC(=O)[C@@H](CCCNC(=N)N)NC(=O)[C@H](CCC(N)=O)NC(=O)[C@@H]1CCCN1C(=O)[C@H](CCCNC(=N)N)NC(=O)[C@H](CCCNC(=N)N)NC(=O)[C@H](CCCNC(=N)N)NC(=O)[C@H](CCC(N)=O)NC(=O)[C@H](CCCNC(=N)N)NC(=O)[C@H](CCCNC(=N)N)NC(=O)[C@H](CCCCN)NC(=O)[C@H](CCCCN)NC(=O)[C@H](CCCNC(=N)N)NC(=O)CN)C(=O)N[C@H](CCSC)C(=O)N[C@H](Cc1ccc(O)cc1)C(=O)N[C@H](Cc1ccccc1)C(N)=O` [TAT-NBI1] (H-GRKKRRQRRRPQ[dR][dW][dI][dM][dY][dF]-NH2; N-terminus and C-terminus assumed) the “mechanism of cell death followed by cytochrome c release to the cytosol” value (Saos-2 cells) was “induced cell death by intrinsic, mitochondrial-mediated, apoptosis”.
In the case of `COc1cccc2c1C(=O)c1c(O)c3c(c(O)c1C2=O)C[C@@](O)(C(=O)CO)C[C@@H]3O[C@H]1C[C@H](N)[C@H](O)[C@H](C)O1` [doxorubicin], the “Cyt c release to the cytoplasm” value [1] is reported as “Cyt c release to the cytoplasm”.
For `C#Cc1cccc(Nc2ncnc3cc(OCCOC)c(OCCOC)cc23)c1` [erlotinib], the Bim expression [2] was “upregulated”, the “change of lethal dose of erlotinib in the presence of TAT-NBI1” value (SKBr3 cells) was “twofold lower” and the solubility [3] was ≤ 20 µM. For the same molecule, the “plasma concentration at the steady state” value [4] was ~5 µM and the IC50 (MDA-MB-231 cell line) was > 20 µM.
With `CN1C(=O)C(Cc2c[nH]c3ccccc23)NC1=S` (stereo not drawn) [nec-1, necrostatin-1] the “effect on TAT-NBI1/erlotinib-induced caspase activation” value [5] was “inhibited” and the “effect on TAT-NBI1/erlotinib-induced caspase activation” value [6] was “inhibited”.
